# Bioassay records: PubChem, several laboratories
# SENP6 block: SENP6 protease inhibitors, primary screen, biochemical, luminescence, uHTS | Sentrin-specific protease 6 (Homo sapiens), Q9GZR1 | Recombinant SENP6 catalytic domain, aminoluciferin luminescence | inhibition, % at 10 µM | hit rate 1.8% among 330,000 | AID 2599, 2010;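 active means inhibition above about 50% at the single tested dose, limit read from the data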
# Target sequence (Q9GZR1 628-1112 limits assumed): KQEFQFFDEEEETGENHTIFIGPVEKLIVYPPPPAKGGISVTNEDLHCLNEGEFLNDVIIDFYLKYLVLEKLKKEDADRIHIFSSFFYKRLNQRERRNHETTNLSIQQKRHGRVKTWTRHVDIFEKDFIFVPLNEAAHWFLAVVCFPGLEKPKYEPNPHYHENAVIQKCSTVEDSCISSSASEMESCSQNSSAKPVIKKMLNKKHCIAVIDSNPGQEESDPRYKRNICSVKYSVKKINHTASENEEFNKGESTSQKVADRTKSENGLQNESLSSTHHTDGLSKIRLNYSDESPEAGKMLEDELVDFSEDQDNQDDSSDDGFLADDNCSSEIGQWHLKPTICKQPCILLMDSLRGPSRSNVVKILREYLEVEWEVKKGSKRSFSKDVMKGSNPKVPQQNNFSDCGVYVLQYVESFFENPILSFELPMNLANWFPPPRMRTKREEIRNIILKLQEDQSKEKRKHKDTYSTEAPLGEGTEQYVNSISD
# SENP1 FRET inh: human SENP1 catalytic domain inhibitors, primary screen, biochemical, FRET, uHTS; Sentrin-specific protease 1 (Homo sapiens), Q9P0U3; recombinant SENP1 catalytic domain, CyPet-SUMO1-YPet FRET cleavage; inhibition, % at 10 µM; hit rate 0.21% among 360,000;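 active means inhibition at least 30% at 10 µM, raw YFP signal under a set limit, fluorescence ratio 0.5 to 1.5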
#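 Material – human SENP1 catalytic domain · Input – SENP1 enzyme, 20 pM final · Compound dosing – single concentration of 10 µM compound, 0.5% DMSO final · Timing – enzyme reaction for 50 min at room temperature, dark · Measured by – FRET fluorescence in CFP and YFP emission channels · Control set – no-enzyme wells low, DMSO-plus-enzyme wells high control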
# SENP7 block: SENP7 protease inhibitors, primary screen, biochemical, luminescence, uHTS; Sentrin-specific protease 7 (Homo sapiens), Q9BQF6; recombinant SENP7, Z-RLRGG-aminoluciferin luminescence, 40 min; inhibition, % at 5 µM; hit rate 1.5% among 330,000;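 active means inhibition above about 50% at the single test dose, limit read from the data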
# HSP90 refold inh: HSP90 inhibitors, primary screen, cell lysate, luminescence; AID 1789, 2009; Rabbit reticulocyte lysate, luciferase refolding luminescence, 3 h; inhibition, % at 5.6 µM; hit rate 0.91% among 290,000; Heat shock protein HSP 90 (rabbit reticulocyte lysate; luciferase refolding);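 active means inhibition above the screen-wide mean plus 3 SD, computed separately per campaign, cut at about 16% in these data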;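 further: inhibitors lower the luminescence because luciferase stays unfolded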
# SENP8 block-1: SENP8 protease inhibitors, primary screen, biochemical, luminescence. purified SENP8, Z-RLRGG-aminoluciferin cleavage. hit rate 1.2% among 330,000. inhibition, % at 10 µM. Sentrin-specific protease 8 (Homo sapiens), Q96LD8; in the data active means inhibition above about 50%
# Target sequence (Q96LD8 whole entry, looked up): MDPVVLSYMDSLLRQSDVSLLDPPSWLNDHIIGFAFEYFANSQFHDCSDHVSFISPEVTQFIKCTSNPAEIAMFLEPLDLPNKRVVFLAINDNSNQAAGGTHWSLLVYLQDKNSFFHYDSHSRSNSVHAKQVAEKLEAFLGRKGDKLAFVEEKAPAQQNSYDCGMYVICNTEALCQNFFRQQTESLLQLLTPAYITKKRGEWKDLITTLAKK
# SENP8 block-2: human SENP8 protease inhibitors, primary screen, biochemical, fluorescence, Nedd8 protein substrate, uHTS; Sentrin-specific protease 8 (Homo sapiens), Q96LD8; hit rate 0.64% among 360,000; recombinant SENP8; inhibition, % at 20 µM; in the data active means inhibition mostly above about 40%, no sharp cut-off; inactive means mostly below about 27%
# SENP8 confirm: SENP8 protease inhibitors, retest, confirmation, biochemical, luminescence, single concentration | Recombinant SENP8, Z-RLRGG-aminoluciferin luminescence, 60 min | inhibition, % at 12.5 µM | hit rate 40% among 6,200 | AID 488912, 2010 | shares compounds with SENP7 block;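 active means mean inhibition across replicates above about 50%, limit read from the data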
# SENP6 confirm: SENP6 protease inhibitors, confirmation, biochemical, luminescence, single concentration | hit rate 58% among 6,200 | AID 488915, 2010 | shares compounds with SENP7 block | recombinant SENP6, Z-RLRGG-aminoluciferin luminescence | inhibition, % at 12.5 µM
# SENP7 confirm: SENP7 protease inhibitors, retest, confirmation, biochemical, luminescence, single concentration; recombinant SENP7, Z-RLRGG-aminoluciferin luminescence, 40 min; hit rate 69% among 6,200; inhibition, % at 12.5 µM; shares compounds with SENP7 block; AID 488917, 2010
# Casp3 select: caspase-3 protease inhibitors, confirmation, selectivity assay for SENP inhibitor project, biochemical, single concentration | shares compounds with SENP7 block | purified caspase-3, Z-DEVD-aminoluciferin luminescence, 60 min | inhibition, % at 12.5 µM | hit rate 60% among 6,200 | AID 488918, 2010;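 active means mean inhibition above about 50%, limit read from the data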
# SENP luc ctr: luminescence interference (SENP counter-screen); shares compounds with SENP7 block; Pre-incubated SENP8/Z-RLRGG-aminoluciferin, luciferase luminescence interference; inhibition, % at 12.5 µM; hit rate 39% among 6,200; AID 488919;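 active means mean inhibition above about 50% when retested at one dose, limit read from the data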
# Hits are given with their value; - = inactive; . = not tested or not shown. Most compounds without a hit are left out; they make up all but 2.9% or so of the library.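 How the source made its calls, unless noted: active means mean inhibition above about 50% in the one-dose retest (limit read from the data); inactive means the rest.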
SMILES,SENP6 block,SENP1 FRET inh,SENP7 block,HSP90 refold inh,SENP8 block-1,SENP8 block-2,SENP8 confirm,SENP6 confirm,SENP7 confirm,Casp3 select,SENP luc ctr
COc1ccc(C(=O)Nc2ccc(N3CCCC3)cc2)cc1OC,94.4,-,-,-,94.6,-,87.6,97.8,101.7,97.8,89.3
O=C(O)c1ccccc1N/N=C/c1cc(Br)cc(Br)c1O,102,-,-,-,92,-,94,98,97,70,-
O=C(O)c1c(C(=O)O)c(-c2ccc(Cl)c(Cl)c2)n2c1CSC2,-,-,-,-,-,-,.,.,.,.,.
COC(=O)[C@@]1(C(C)C)N=C(c2cc(OC)c(OC)c(OC)c2)[C@]2(O1)C(=O)N(Cc1ccc(OC)cc1)c1ccc(Br)cc12,.,-,.,.,.,-,.,.,.,.,.
COc1ccc(CCN2CCCC(CN(C)Cc3cc(Cl)c(O)c(OC)c3)C2)cc1 (stereo not drawn),-,-,-,-,-,-,.,.,.,.,.
CC(C)(C)NC(=O)C1(C)CCC(=O)N1C1CC1 (stereo not drawn),.,-,.,.,.,-,.,.,.,.,.
Cc1ccccc1C(=O)Nc1scc(-c2ccc(Br)cc2)c1C(=O)O,86,-,-,.,75,-,-,53,-,52,-
Fc1ccc(/C=N/Nc2ccccn2)cc1,66,-,64,-,-,-,-,-,82,56,-
CCOc1cc(-n2cnnn2)c(OCC)cc1NC(=O)c1cnccn1,-,-,-,.,-,-,.,.,.,.,.
Cc1nn(C)c(C)c1NC(=O)Nc1ccc(Cl)c(Cl)c1,-,-,-,-,-,-,.,.,.,.,.
Cc1cc(C(=O)CCC(=O)N(C)CC2COc3ccccc3O2)c(C)s1 (stereo not drawn),.,-,.,.,.,-,.,.,.,.,.
O=C(Nc1ccc2sccc2c1)c1ccc(Cl)s1,71.4,-,85.5,-,-,-,-,-,88.2,50.5,-
Cc1cc(Br)c2[nH]cc(CCNC(=O)c3ccco3)c2c1,-,-,-,-,-,-,.,.,.,.,.
Cc1ccn2c(c1)nc(=S)n2C(=O)c1ccccc1,60,-,76,-,-,-,-,52,76,-,-
COC(=O)[C@]12CCCCC=C1N(Cc1ccccc1)C(=O)[C@H](CC(=O)NCCc1ccccc1OC)C2,.,-,.,.,.,-,.,.,.,.,.
COc1ccc(Cc2nnc(SCC(=O)c3ccccc3)o2)cc1,-,-,-,-,-,-,.,.,.,.,.
Cc1nc2cc(NS(=O)(=O)c3ccccc3F)ccc2s1,-,-,-,-,-,-,.,.,.,.,.
CN(CCc1ccccc1)C(=O)c1ccc(NC(=O)Cc2ccc(NC(=O)C3CCCN(C(=O)c4ccccc4)C3)cc2)cc1 (stereo not drawn),.,-,.,.,.,-,.,.,.,.,.
O=C(Nc1ccc(NC(=O)c2cccs2)c(Cl)c1)c1cccs1,63,-,53,-,-,-,-,51,80,-,-
O=C(O/N=C/c1ccc(Br)cc1)c1ccc(F)cc1,-,-,76,.,-,-,-,-,-,-,-
Cc1cc(-n2nc3ccccc3n2)c(O)c([N+](=O)[O-])c1,-,-,-,-,-,-,.,.,.,.,.
COc1ccc(-c2cc(=O)c3cc(OC)ccc3o2)cc1,92,-,98,-,88,-,-,-,-,-,-
O=C(O)c1cc(O)ccc1N=Nc1ccccc1,-,-,-,-,-,-,.,.,.,.,.
COc1ccc(C(=O)CSC(=S)N2CCCCC2)cc1,.,-,.,.,.,-,.,.,.,.,.
CC(OC(=O)c1ccccc1Nc1ccc(SC(F)F)cc1)C(N)=O (stereo not drawn),-,-,-,-,-,-,.,.,.,.,.
SMILES,SENP6 block,SENP1 FRET inh,SENP7 block,HSP90 refold inh,SENP8 block-1,SENP8 block-2,SENP8 confirm,SENP6 confirm,SENP7 confirm,Casp3 select,SENP luc ctr
O=C(O)CCCC(=O)Nc1ccc(N=Nc2ccccc2)cc1,-,-,-,-,-,-,.,.,.,.,.
OCCN1CCN(C2CCC(c3ccc(F)cc3)c3ccc(F)cc32)CC1 (stereo not drawn),-,-,-,.,-,-,.,.,.,.,.
Cc1ccnc(NC(=O)Nc2cccc(F)c2)n1,-,-,67,-,-,-,-,-,57,61,-
Cc1ccc(C(C)C)cc1OCC(=O)Nc1ccc(N2CCCCC2)cc1,-,-,-,.,-,-,.,.,.,.,.
CCCCNc1nc(N)nc(-c2cc(Cl)ccc2O)n1,70,-,54,-,-,-,-,56,86,-,-
O=C(NC1CCCCC1)N1CCN(Cc2nc3ccccc3c(=O)[nH]2)CC1,60,-,-,-,-,-,-,-,-,-,-
O=C(COC(=O)c1ccc([N+](=O)[O-])s1)Nc1ccc(Cl)cn1,65,-,-,-,-,-,-,-,-,-,-
O=[N+]([O-])c1ccc(O)c(C=Nc2cccc3ncccc23)c1,90,-,-,-,75,-,-,-,-,-,-
O=C(Nc1scc(-c2ccc(Br)cc2)c1C(=O)O)c1ccccc1F,88,-,-,.,87,-,87,86,68,77,-
CC(=C/c1ccco1)/C=N/N1CCN(c2ccccc2)CC1,97,-,95,-,92,-,-,54,-,68,-
Cc1nc(NC(=O)c2csc3ccccc23)sc1C,69,-,77,-,50,-,-,73,95,51,-
O=C(/C=C/c1ccc2c(c1)OCCCO2)c1ccccc1O,88,-,84,-,81,-,91,93,92,57,-
CC(=O)Nc1ccc(N/C=C/C(=O)c2ccccc2)cc1,70,-,55,-,50,-,-,66,90,78,-
O=C(Nc1nc2ccccc2[nH]1)c1cccc(Cl)c1,57,-,68,-,-,-,-,-,86,66,-
O=C(O)c1nccnc1C(=O)Nc1ccc(Cl)cn1,97,-,-,-,-,-,-,-,-,-,-
COc1cc(/C=N/Nc2ccccc2)ccc1OC(=O)c1cccs1,.,.,.,-,.,.,.,.,.,.,.
